This is an account of results in ChEMBL document CHEMBL1154892, “Saponins and polyphenols from Fadogia ancylantha (makoni tea)” (J Nat Prod, 2010).

Converted amounts (≈) assume the structure as drawn. The source made the active and inactive calls. The calls are words filed in the database; no cut-off is given here.

Experiment [1] concerns Staphylococcus epidermidis. The experiment in a line: Antibacterial activity against Staphylococcus epidermidis ATCC 12228 after 48 hrs by broth microdilution method. It is filed as functional. To be noted: ATCC 12228, 48 h. The gist of the method:
(§1)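 Broth microdilution in 96-well plates, in duplicate, per NCCLS (2001), ATCC strains. MBC taken as lowest concentration at which no microbial cell survived after 48 h incubation (bacteria) or 5 days (yeast and mold).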
In general terms: In broth dilution the organism is exposed to a series of concentrations in liquid medium.

The test system of experiment [2] is Radical scavenging activity. The experiment in a line: Antioxidant activity assessed as DPPH radical scavenging activity after 10 mins. It is filed as functional. A digest of the protocol: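 Methanolic sample solution added to DPPH solution (0.025 g/L in MeOH, prepared daily); vehicle alone in control tubes; absorbance read at 515 nm 10 min after start. α-Tocopherol positive control. Triplicate runs; EC50 calculated by Litchfield and Wilcoxon method.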
(In general: DPPH is a stable violet radical that fades when it is reduced.)

For experiment [3], the system named is Staphylococcus epidermidis. In words: Antibacterial activity against Staphylococcus epidermidis ATCC 12228 after 24 hrs by broth microdilution method. The format is functional. The note with it: ATCC 12228, 24 h. A digest of the protocol:
(§2)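 Broth microdilution in 96-well plates, in duplicate, following NCCLS (2001); ATCC Gram-positive and Gram-negative bacteria, a yeast and a mold. MIC taken as lowest concentration inhibiting microbial growth after 24 h.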

Experiment [4] deals with Candida albicans. In words: Antifungal activity against Candida albicans ATCC 10231 after 5 days by broth microdilution method. The format is functional. A digest of the protocol:
as §1

Experiment [5] deals with Escherichia coli. In words: Antibacterial activity against Escherichia coli ATCC 8739 after 24 hrs by broth microdilution method. The format is functional. A digest of the protocol: as §2
In experiment [6] the test system is Candida albicans. In words: Antifungal activity against Candida albicans ATCC 10231 after 24 hrs by broth microdilution method. It is filed as functional. The note with it: ATCC 10231, 24 h. The gist of the method:
as §2

The subject of experiment [7] is Pseudomonas aeruginosa. In words: Antibacterial activity against Pseudomonas aeruginosa ATCC 9027 after 48 hrs by broth microdilution method. It is filed as functional. The gist of the method: as §1
Experiment [8] has as its system Escherichia coli. In words: Antibacterial activity against Escherichia coli ATCC 8739 after 48 hrs by broth microdilution method. It is filed as functional, organism-based. A digest of the protocol:
as §1

Experiment [9] deals with Aspergillus niger. In words: Antifungal activity against Aspergillus niger ATCC 16404 after 24 hrs by broth microdilution method. It is filed as functional. To be noted: ATCC 16404, 24 h. A digest of the protocol: as §2
For experiment [10], the system named is Bacillus spizizenii. The experiment in a line: Antibacterial activity against Bacillus spizizenii ATCC 6633 after 48 hrs by broth microdilution method. The format is functional. To be noted: ATCC 6633, 48 h. The gist of the method:
as §1

In experiment [11] the test system is Aspergillus niger. The experiment in a line: Antifungal activity against Aspergillus niger ATCC 16404 after 5 days by broth microdilution method. The format is functional. A digest of the protocol: as §1
In experiment [12] the test system is Staphylococcus aureus. The experiment in a line: Antibacterial activity against Staphylococcus aureus ATCC 6538 after 24 hrs by broth microdilution method. It is filed as functional. The note with it: ATCC 6538, 24 h. The gist of the method: as §2
The test system of experiment [13] is Pseudomonas aeruginosa. In words: Antibacterial activity against Pseudomonas aeruginosa ATCC 9027 after 24 hrs by broth microdilution method. The format is functional. The gist of the method:
as §2

Experiment [14] has as its system Bacillus spizizenii. The experiment in a line: Antibacterial activity against Bacillus spizizenii ATCC 6633 after 24 hrs by broth microdilution method. The format is functional. The note with it: ATCC 6633, 24 h. The gist of the method:
as §2

For experiment [15], the system named is Staphylococcus aureus. In words: Antibacterial activity against Staphylococcus aureus ATCC 6538 after 48 hrs by broth microdilution method. The format is functional. The note with it: ATCC 6538, 48 h. A digest of the protocol:
as §1

By EC50 is commonly meant the concentration needed to bring the measured effect to its halfway point. Usually MIC stands for the lowest concentration that inhibits growth of the organism. Consider `O=c1cc(-c2ccc(O)c(O)c2)oc2cc(O[C@@H]3O[C@H](CO)[C@@H](O)[C@H](O)[C@H]3O)ccc12`, for which the figures for the MBC (in experiment [1]; against Bacillus spizizenii [10]; in the experiment with Staphylococcus aureus [15]) were 4000 µg/mL (≈ 9.25 mM), 1000 µg/mL (≈ 2.31 mM) and 4000 µg/mL (≈ 9.25 mM), respectively. Also, in experiment [2], the EC50 stood at 28.4 µg/mL (≈ 0.0657 mM). Besides, the MIC in experiment [3] amounted to 500 µg/mL (≈ 1.16 mM); in the experiment on Candida albicans [6], 4000 µg/mL (≈ 9.25 mM); in the experiment with Aspergillus niger [9] it was 1000 µg/mL (≈ 2.31 mM); in the experiment on Staphylococcus aureus [12], 2000 µg/mL (≈ 4.63 mM); with Pseudomonas aeruginosa [13] (ATCC 9027, 24 h) it was 4000 µg/mL (≈ 9.25 mM); with Bacillus spizizenii [14] it was 1000 µg/mL (≈ 2.31 mM). The MBC entry in the experiment with Candida albicans [4], with Pseudomonas aeruginosa [7], in the experiment on Escherichia coli [8] and with Aspergillus niger [11] was “inactive” throughout. Also, the MIC entry in the experiment on Escherichia coli [5] was “inactive”.
In the case of `Cc1c(C)c2c(c(C)c1O)CC[C@@](C)(CCC[C@H](C)CCC[C@H](C)CCCC(C)C)O2` [ALPHA-TOCOPHEROL], the concentration for a half-maximal effect (EC50) in [2] worked out at 10.1 µg/mL (≈ 0.0234 mM).
`O=C(CCc1ccc(O)cc1)c1ccc(O[C@@H]2O[C@H](CO)[C@@H](O)[C@H](O)[C@H]2O)cc1O` [CONFUSOSIDE]: the values for the MBC (in experiment [1]; with Bacillus spizizenii [10]; in the experiment on Staphylococcus aureus [15]) were 2000 µg/mL (≈ 4.76 mM), 1000 µg/mL (≈ 2.38 mM) and 4000 µg/mL (≈ 9.51 mM), respectively. Also, in [2], the EC50 is greater than 1000 µg/mL. Also, the minimum inhibitory concentration (MIC) in experiment [3] came out at 1000 µg/mL (≈ 2.38 mM); against Escherichia coli [5] (ATCC 8739, 24 h) it was 2000 µg/mL (≈ 4.76 mM); against Candida albicans [6] it was 4000 µg/mL (≈ 9.51 mM); against Aspergillus niger [9] it was 120 µg/mL (≈ 0.285 mM); in the experiment on Staphylococcus aureus [12] it was 4000 µg/mL (≈ 9.51 mM); in the experiment on Bacillus spizizenii [14], 120 µg/mL (≈ 0.285 mM). In addition, the MBC result in the experiment with Candida albicans [4], in the experiment with Pseudomonas aeruginosa [7], in the experiment on Escherichia coli [8] and in the experiment on Aspergillus niger [11] was “inactive” throughout. For the same compound, in the experiment on Pseudomonas aeruginosa [13], the MIC result was “inactive”.
Consider `O=C(CCc1ccc(O)cc1)c1ccc(O)cc1O` [DAVIDIGENIN], for which the MBC was found to be 500 µg/mL (≈ 1.94 mM) in experiment [1]; 2000 µg/mL (≈ 7.74 mM) in the experiment on Candida albicans [4] (ATCC 10231, 120 h); 4000 µg/mL (≈ 15.5 mM) in the experiment on Pseudomonas aeruginosa [7] (ATCC 9027, 48 h); 500 µg/mL (≈ 1.94 mM) against Bacillus spizizenii [10]; 500 µg/mL (≈ 1.94 mM) in the experiment on Staphylococcus aureus [15]. For the same compound, in [2], the EC50 is greater than 1000 µg/mL. In addition, the MIC in [3] was 250 µg/mL (≈ 0.968 mM); in the experiment on Escherichia coli [5] (ATCC 8739, 24 h), 4000 µg/mL (≈ 15.5 mM); against Candida albicans [6], 1000 µg/mL (≈ 3.87 mM); against Aspergillus niger [9], 120 µg/mL (≈ 0.465 mM); in the experiment on Staphylococcus aureus [12], 120 µg/mL (≈ 0.465 mM); against Pseudomonas aeruginosa [13] (ATCC 9027, 24 h), 2000 µg/mL (≈ 7.74 mM). In addition, it took 120 µg/mL (≈ 0.465 mM) to inhibit growth with Bacillus spizizenii [14] (MIC). The MBC result in the experiment with Escherichia coli [8] and with Aspergillus niger [11] was “inactive” each time.
Take `O=c1c(O[C@@H]2O[C@H](CO)[C@@H](O)[C@H](O)[C@H]2O)c(-c2ccc(O)c(O)c2)oc2cc(O)cc(O)c12` [ISOQUERCETIN]: the MBC was 4000 µg/mL (≈ 8.61 mM) in [1]; 2000 µg/mL (≈ 4.31 mM) with Bacillus spizizenii [10]; 4000 µg/mL (≈ 8.61 mM) against Aspergillus niger [11] (ATCC 16404, 120 h); 4000 µg/mL (≈ 8.61 mM) in the experiment with Staphylococcus aureus [15]. For the same compound, in [2], the EC50 was 20.4 µg/mL (≈ 0.0439 mM). Besides, the MIC turned out to be 1000 µg/mL (≈ 2.15 mM) in experiment [3]; 4000 µg/mL (≈ 8.61 mM) in the experiment on Candida albicans [6]; 2000 µg/mL (≈ 4.31 mM) against Aspergillus niger [9]; 4000 µg/mL (≈ 8.61 mM) with Staphylococcus aureus [12]; 1000 µg/mL (≈ 2.15 mM) against Bacillus spizizenii [14]. Besides, the MBC result in the experiment with Candida albicans [4], in the experiment with Pseudomonas aeruginosa [7] and in the experiment with Escherichia coli [8] was “inactive” throughout. The MIC result in the experiment on Escherichia coli [5] and in the experiment with Pseudomonas aeruginosa [13] was “inactive” throughout.
